Assays:
[1] = target: T1, GABA-A receptor; alpha-5/beta-3/gamma-2 (Homo sapiens, UniProt P18507+P28472+P31644); assay: Displacement of [3H]-Ro- 15-1788 binding from human recombinant Gamma-aminobutyric acid A receptor alpha-5-beta-3-gamma-2 expressed in mouse fibroblast L(tk-) cells (30 min at 24 degrees C, pH 7.4); assay type: cell-based
T1 sequence (P18507 whole entry): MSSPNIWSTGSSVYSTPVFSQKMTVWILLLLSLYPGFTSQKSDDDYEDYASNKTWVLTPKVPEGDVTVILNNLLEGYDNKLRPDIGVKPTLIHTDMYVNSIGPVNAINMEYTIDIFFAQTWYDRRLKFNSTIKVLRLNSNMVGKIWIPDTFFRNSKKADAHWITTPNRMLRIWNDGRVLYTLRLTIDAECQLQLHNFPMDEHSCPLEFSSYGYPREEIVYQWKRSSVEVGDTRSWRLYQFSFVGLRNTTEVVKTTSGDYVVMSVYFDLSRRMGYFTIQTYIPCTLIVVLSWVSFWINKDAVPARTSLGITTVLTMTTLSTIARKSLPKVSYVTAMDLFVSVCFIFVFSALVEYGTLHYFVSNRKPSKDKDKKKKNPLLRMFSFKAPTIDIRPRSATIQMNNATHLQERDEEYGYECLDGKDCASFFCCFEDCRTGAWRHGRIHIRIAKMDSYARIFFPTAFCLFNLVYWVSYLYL
T1 sequence (P28472 whole entry): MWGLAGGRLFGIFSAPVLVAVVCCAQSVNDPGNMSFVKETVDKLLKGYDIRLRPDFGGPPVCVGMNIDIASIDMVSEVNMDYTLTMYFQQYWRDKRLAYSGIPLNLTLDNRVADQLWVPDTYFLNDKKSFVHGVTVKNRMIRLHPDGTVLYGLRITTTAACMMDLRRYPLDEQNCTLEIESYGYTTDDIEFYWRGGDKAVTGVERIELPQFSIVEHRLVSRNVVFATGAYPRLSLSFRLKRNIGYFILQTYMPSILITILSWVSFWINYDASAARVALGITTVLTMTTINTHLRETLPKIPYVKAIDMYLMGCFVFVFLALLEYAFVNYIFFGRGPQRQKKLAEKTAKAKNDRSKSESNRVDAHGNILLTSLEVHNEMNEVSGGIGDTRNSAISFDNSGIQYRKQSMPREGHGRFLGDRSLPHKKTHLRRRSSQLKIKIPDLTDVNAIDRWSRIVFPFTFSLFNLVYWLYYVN
T1 sequence (P31644 whole entry): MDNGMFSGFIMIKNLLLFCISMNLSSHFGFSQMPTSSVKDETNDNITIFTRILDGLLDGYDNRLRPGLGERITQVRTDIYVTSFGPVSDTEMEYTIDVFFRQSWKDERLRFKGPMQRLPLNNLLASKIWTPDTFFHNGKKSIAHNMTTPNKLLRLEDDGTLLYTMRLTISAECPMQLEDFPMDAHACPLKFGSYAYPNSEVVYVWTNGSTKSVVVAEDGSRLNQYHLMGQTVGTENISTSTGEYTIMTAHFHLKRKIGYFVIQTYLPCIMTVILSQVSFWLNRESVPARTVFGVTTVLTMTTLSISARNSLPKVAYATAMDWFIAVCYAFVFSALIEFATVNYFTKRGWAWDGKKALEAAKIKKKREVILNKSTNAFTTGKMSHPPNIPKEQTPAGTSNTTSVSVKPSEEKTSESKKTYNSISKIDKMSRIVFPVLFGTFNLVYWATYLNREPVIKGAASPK
Outline: (§1)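 Membranes from L(tk-) cells stably expressing human α1, α3 or α5 β3γ2 in 50 mM Tris pH 7.4. [3H]Ro15-1788 at 1.8 nM final, 30 min at 24 °C. Nonspecific binding set with 10 µM flunitrazepam, total binding in 0.1% DMSO. Filtration, scintillation counting. Ki is mean ± SEM of ≥3 independent determinations.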

[2] = target: T2, GABA-A receptor; alpha-3/beta-3/gamma-2 (Homo sapiens, UniProt P18507+P28472+P34903); assay: Displacement of [3H]-Ro- 15-1788 binding from human recombinant Gamma-aminobutyric acid A receptor alpha-3-beta-3-gamma-2 expressed in mouse fibroblast L(tk-) cells (30 min at 24 degrees C, pH 7.4); assay type: cell-based; outline: as §1
T2 sequence (P18507 whole entry): T1 sequence (P18507 whole entry)
T2 sequence (P28472 whole entry): T1 sequence (P28472 whole entry)
T2 sequence (P34903 whole entry): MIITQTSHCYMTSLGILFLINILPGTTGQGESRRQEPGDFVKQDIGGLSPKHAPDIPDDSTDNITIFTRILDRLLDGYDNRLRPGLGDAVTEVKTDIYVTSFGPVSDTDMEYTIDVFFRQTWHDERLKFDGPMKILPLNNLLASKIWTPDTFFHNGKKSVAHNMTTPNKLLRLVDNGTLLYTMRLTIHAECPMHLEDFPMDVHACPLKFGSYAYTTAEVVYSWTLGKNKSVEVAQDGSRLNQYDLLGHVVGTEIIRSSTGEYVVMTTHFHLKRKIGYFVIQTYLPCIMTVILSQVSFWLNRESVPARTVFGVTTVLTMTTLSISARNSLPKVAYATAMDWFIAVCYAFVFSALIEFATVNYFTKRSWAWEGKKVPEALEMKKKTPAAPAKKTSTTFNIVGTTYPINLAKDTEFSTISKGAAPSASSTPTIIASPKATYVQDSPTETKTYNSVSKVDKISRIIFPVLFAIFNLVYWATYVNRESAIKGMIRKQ

[3] = target: T3, GABA-A receptor; alpha-5/beta-3/gamma-2 (Homo sapiens) (UniProt P18507+P28472+P31644); assay: Efficacy at GABAA alpha-5-beta-3-gamma-2 receptor expressed in mouse fibroblast L(tk-) cells measured at 300 nM derived from at least three plates/day screened over a minimum of 2 days; assay type: functional, cell-based
Outline: (§2)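 FRET membrane-potential (VIPR) assay in L(tk-) cells with receptor expression induced 24 h by 1 µM dexamethasone. Dye-loaded 30 min in low-Cl- HEPES buffer pH 7.4: 4 µM CC2-DMPE, 1 µM DiSBAC2(3), 0.5 mM tartrazine. Basal read 8 s, compound at 300 nM, half-maximal GABA 22 s later, 1 Hz reads. Background-subtracted 460/580 nm ratio, normalized to DMCM as -100%.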

[4] = target: T4, GABA-A receptor; alpha-3/beta-3/gamma-2 (Homo sapiens) (UniProt P18507+P28472+P34903); assay: Efficacy at GABAA alpha-3-beta-3-gamma-2 receptor expressed in mouse fibroblast L(tk-) cells measured at 300 nM derived from at least three plates/day screened over a minimum of 2 days; assay type: functional, cell-based; outline: as §2
[5] = target: T5, GABA-A receptor; alpha-1/beta-3/gamma-2 (Homo sapiens, UniProt P14867+P18507+P28472); assay: Displacement of [3H]-Ro- 15-1788 binding from human recombinant Gamma-aminobutyric acid A receptor alpha-1-beta-3-gamma-2 expressed in mouse fibroblast L(tk-) cells (30 min at 24 degrees C, pH 7.4); assay type: cell-based; outline: as §1
T5 sequence (P14867 whole entry): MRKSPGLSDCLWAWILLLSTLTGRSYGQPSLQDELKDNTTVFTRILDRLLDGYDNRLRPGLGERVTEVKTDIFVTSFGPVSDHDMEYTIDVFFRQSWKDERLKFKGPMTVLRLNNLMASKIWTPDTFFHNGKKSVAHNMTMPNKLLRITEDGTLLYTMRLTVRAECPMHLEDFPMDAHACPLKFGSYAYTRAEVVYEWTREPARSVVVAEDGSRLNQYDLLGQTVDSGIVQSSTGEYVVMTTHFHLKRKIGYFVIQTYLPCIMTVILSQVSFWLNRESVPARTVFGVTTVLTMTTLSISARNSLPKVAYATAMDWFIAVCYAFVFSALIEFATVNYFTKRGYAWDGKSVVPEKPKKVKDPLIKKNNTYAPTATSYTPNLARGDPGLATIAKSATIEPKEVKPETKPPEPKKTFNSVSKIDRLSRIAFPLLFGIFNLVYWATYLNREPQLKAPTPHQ
T5 sequence (P18507 whole entry): T1 sequence (P18507 whole entry)
T5 sequence (P28472 whole entry): T1 sequence (P28472 whole entry)

[6] = target: T4, GABA-A receptor; alpha-3/beta-3/gamma-2 (Homo sapiens); assay: Efficacy for GABA-A alpha-3-beta-3-gamma-2 receptor expressed in mouse fibroblast L(tk-) cells at 300 nM derived from at least three plates/day screened over a minimum of 2 days; assay type: functional, cell-based; outline: as §2
[7] = target: T3, GABA-A receptor; alpha-5/beta-3/gamma-2 (Homo sapiens); assay: Efficacy for GABA-A alpha-5-beta-3-gamma-2 receptor expressed in mouse fibroblast L(tk-) cells at 300 nM derived from at least three plates/day screened over a minimum of 2 days; assay type: functional, cell-based; outline: as §2

Row | SMILES | Ki [1] | Ki [2] | Efficacy [3] | Efficacy [4] | Ki [5] | Efficacy [6] | Efficacy [7]
1 | c1ccc(-c2cnnc(-c3ccccc3)c2)cc1 | 29 nM | 45 nM | -14 | -20 | 36 nM | – | –
2 | Cn1ncnc1COc1cccc(-c2cnnc(-c3ccccc3)c2)c1 | 8.8 nM | 10.4 nM | -5 | 43 | 8.5 nM | – | –
3 | COC(=O)c1sccc1-c1cnnc(-c2ccccc2)c1 | 12 nM | 45 nM | -39 | -44 | 88 nM | – | –
4 | CCOc1cc(-c2cccc(C#N)c2)cnn1 | 36 nM | 72 nM | -9 | 19 | – | – | –
5 | N#Cc1cccc(-c2cnnc(NCc3ccccc3)c2)c1 | 6.1 nM | 15 nM | 17 | 59 | – | – | –
6 | Brc1cccc(-c2cnnc(NCc3ccccc3)c2)c1 | 19 nM | 51 nM | 14 | 66 | – | – | –
7 | N#Cc1cccc(-c2cnnc(-c3cccc(F)c3)c2)c1 | 4 nM | 7.2 nM | 0 | 3.6 | – | – | –
8 | N#Cc1cccc(-c2cnnc(-c3ccc(F)cc3)c2)c1 | 14 nM | 26 nM | – | – | – | – | –
9 | c1ccc(-c2cc(-c3ccnc(-c4ccncc4)n3)cnn2)cc1 | 1.6 nM | 3.1 nM | -62 | -49 | 1.3 nM | – | –
10 | Brc1cccc(-c2cnnc(OCc3ccccc3)c2)c1 | 63 nM | 302 nM | – | 32 | – | – | –
11 | N#Cc1cccc(-c2cc(-c3ccccc3)cnn2)c1 | > 666 nM | > 666 nM | – | – | > 666 nM | – | –
12 | Brc1cccc(-c2cnnc(-c3ccccc3)c2)c1 | 7.9 nM | 15 nM | -2 | – | 7.5 nM | -2 | –
13 | COC(=O)c1cccc(-c2cnnc(-c3ccccc3)c2)c1 | 11 nM | 29 nM | -48 | -7 | – | – | –
14 | N#Cc1cccc(-c2cnnc(-c3ccc(F)cc3F)c2)c1 | 17 nM | 23 nM | -57 | – | – | – | –
15 | N#Cc1ccccc1-c1cnnc(-c2ccccc2)c1 | 323 nM | 440 nM | – | – | – | – | –
16 | N#Cc1cccc(-c2cnnc(-c3ccccc3F)c2)c1 | 3.4 nM | 7.9 nM | -31 | -17 | – | – | –
17 | CCNc1cc(-c2cccc(Br)c2)cnn1 | 3.8 nM | 7.3 nM | -12 | 2 | 3.5 nM | – | –
18 | CC(C)Nc1cc(-c2cccc(Br)c2)cnn1 | 7.2 nM | 22 nM | 14 | 25 | 7.3 nM | – | –
19 | N#Cc1cccc(-c2cnnc(-c3ccc(F)c(F)c3)c2)c1 | 13 nM | 41 nM | – | 32 | – | – | -15
20 | CN(C)c1cc(-c2cccc(Br)c2)cnn1 | 51 nM | 120 nM | -62 | -49 | 55 nM | – | –
21 | CNc1cc(-c2cccc(Br)c2)cnn1 | 27 nM | 113 nM | -26 | 3 | 49 nM | – | –
22 | CCOc1cc(-c2cccc(Br)c2)cnn1 | 5.7 nM | 19 nM | 4 | 39 | 8.6 nM | – | –
23 | CC(C)Oc1cccc(-c2cnnc(-c3ccccc3)c2)c1 | 8.4 nM | 27 nM | 18 | 22 | 12 nM | – | –
24 | N#Cc1ccc(-c2cnnc(-c3ccccc3)c2)cc1 | 56 nM | 81 nM | 45 | 49 | 27 nM | – | –
25 | CCNc1cc(-c2cccc(C#N)c2)cnn1 | 33 nM | 79 nM | -29 | 8 | – | – | –
26 | COC(=O)c1c(-c2ccccc2)cnnc1-c1ccccc1 | 12 nM | 64 nM | – | – | 154 nM | – | 27
27 | COc1cc(-c2cccc(Br)c2)cnn1 | 54 nM | 205 nM | -18 | 42 | – | – | –
28 | c1ccc(-c2cc(-c3cccc(-n4cnnc4)c3)cnn2)cc1 | 12 nM | 41 nM | -31 | 13 | – | – | –
29 | CC(C)Oc1cc(-c2cccc(Br)c2)cnn1 | 36 nM | 60 nM | 12 | 28 | 26 nM | – | –
30 | N#Cc1cccc(-c2cnnc(OCc3ccccc3)c2)c1 | 17 nM | 60 nM | – | 60 | – | – | –
